High-throughput results: PubChem, several laboratories
The list is not random: actives were taken first. Their share in the collection is about 2.1%.
PABP FP inh – blocks human PABP binding to poly(A) RNA. P11940. fluorescence polarization. inhibition, % at 35 µM. 290,000 compounds, 1% hits. AID 2014;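 further: calls also rest on retests at 20 µM and on dose response follow-up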
eIF4H inh – inhibitors of RNA binding by human eIF4H; eIF4H fluorescence polarization binding assay; inhibition, % at 35 µM; Q15056; 290,000 compounds, 0.94% hits;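 further: calls also rest on retests at 20 µM and on dose response follow-up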
ZTA counter – blocks Epstein-Barr virus ZTA, an EBNA-1 counter-screen; P03206; inhibition, % at 11 µM; ZTA-DNA binding, fluorescence polarization; 320,000 compounds, 0.15% hits; in the data active means inhibition above about 33%
Target sequence (P03206 whole entry, looked up): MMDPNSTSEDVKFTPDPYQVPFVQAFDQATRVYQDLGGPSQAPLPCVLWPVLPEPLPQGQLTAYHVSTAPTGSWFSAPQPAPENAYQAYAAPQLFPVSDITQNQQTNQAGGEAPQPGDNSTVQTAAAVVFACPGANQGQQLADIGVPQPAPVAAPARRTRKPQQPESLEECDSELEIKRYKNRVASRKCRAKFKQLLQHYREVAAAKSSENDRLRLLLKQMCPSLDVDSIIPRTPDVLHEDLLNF
EBNA-1 inh – blocks EBNA-1 binding to DNA; 300,000 compounds, 0.34% hits; inhibition, % at 14.8 µM; AID 1950; EBNA-1 DNA binding, fluorescence polarization; in the data active means inhibition above about 28%
NS3 helicase inh – blocks Hepatitis C virus NS3 helicase unwinding; 290,000 compounds, 0.56% hits; AID 1800; inhibition, % at 10.9 µM; NS3 helicase DNA unwinding, Cy5 molecular beacon fluorescence;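 active means inhibition above the mean of all tested compounds plus 3 SD, set per campaign, cut at about 35% in these data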;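 further: 0% = DMSO wells and 100% = thioflavine S control wells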
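test system = hepatitis C virus NS3 helicase domain fragment enzyme | reagent = annealed dual-labelled DNA beacon duplex, ATP-started | times = 1 h at 25 °C | detection = Cy5 fluorescence, 0 and 60 min reads | read-out basis = percent inhibition from t60/t0 fluorescence ratio | control set = DMSO and thioflavine S | replication = one well per compound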
MLLE-PAM2 inh – inhibitors of microRNA-mediated deadenylation, human PABP1 MLLE binding; inhibition, % at 20 µM; 360,000 compounds, 0.36% hits; AID 588489; GST-MLLE / FITC-PAM2 fluorescence polarization; P11940; in the data active means inhibition above about 35%, passing the limit was not always enough;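 further: plate controls were DMSO wells with GST-MLLE for no effect and wells lacking GST-MLLE protein for full effect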
* hit, by the source's call; i = inactive; ? = inconclusive; nt = not tested or not shown; + = active, no number. Unless noted, how the calls were made is not given here.

SMILES	PABP FP inh	eIF4H inh	ZTA counter	EBNA-1 inh	NS3 helicase inh	MLLE-PAM2 inh
Oc1ccc(/C=N/NC(=S)Nc2cccnc2)cc1O	1.5*	68	-10	-15	4	40*
CC(Cc1c[nH]c2ccccc12)C(=O)NCc1ccco1 (configuration not stated)	39	99*	-4	-17	29	-4
O=S(=O)(c1c(Cl)cc(Br)cc1Cl)N1CCN(C(=S)NC2CC2)CC1	nt	nt	nt	nt	nt	-115
CCOc1ccc(-c2nc(CCl)cs2)cc1OC	-9	-11	-12	-1	-7	20
Cc1nnc2ccc(-c3ccc(NC(=O)c4ccco4)cc3)nn12	-13	74*	-5	3	1	-11
CCc1ccc(/C=C/C(=O)c2cc(Br)ccc(=O)c2O)cc1	40	68	21	-9	16	-32
Cc1noc(C)c1COc1ccc(C(=O)N2CCN(S(=O)(=O)c3ccccc3)CC2)cc1	nt	nt	11	nt	nt	-4
CCN(CC)S(=O)(=O)c1ccc(C)c(NC(=S)Nc2cccc(S(=O)(=O)N3CCCCCC3)c2)c1	-2	-5	-20	0	1	37*
CN1CCN(NC(=O)CN2C(=O)S/C(=C\c3c(Cl)cccc3Cl)C2=O)CC1	-5	8	5	-2	30	41*
COc1ccccc1CN1C(=O)[C@@H]2C(CCC(N)=O)NC3(C(=O)Nc4c3ccc(Cl)c4C)[C@@H]2C1=O (some centres not stated)	-4	-3	-11	-2	1	-2
Fc1cccc(-n2c(-c3ccco3)nc3nc4ccccc4nc32)c1	27*	57	-2	3	9	-45
Oc1ccc(/C=N/Nc2ccc(Cl)nn2)c(O)c1O	55*	80*	-9	2	22	40
S=C(CN1CCCC1=S)N1CCOCC1	nt	nt	-1	7	nt	8
O=C(/C=C/c1ccc(OCCCF)cc1)Nc1ccnc(-c2cccnc2)n1	+	102*	1	24	8	-63
CCOC(=S)SCC(=O)Nc1nc(-c2ccc(Br)cc2)cs1	-4	-6	-3	6	4	14
CCOC(=O)c1cc2c(ccn2C)n1CC(=O)N(Cc1ccccc1)c1ccccc1	14	12	2	5	29	41*
C=C(C)C(=O)Nc1cccc(C2=NOC3(C2)C[C@H](C(N)=O)N(C(=O)/C=C/C)C3)c1 (some centres not stated)	68*	88*	19	4	nt	3
COc1ccc(Cl)cc1-c1noc([C@@H]2O[C@H](CO)[C@@H](O)[C@H]2O)n1	nt	nt	nt	nt	nt	10
C[n+]1ccccc1/C=C/c1ccc(F)c(F)c1	nt	nt	6	12	2	-125
O=C(Nc1ccc2oc(-c3ccccc3)nc2c1)c1ccc2c(c1)OCCO2	-6	0	-8	7	-9	-9
CC1=NN(c2ccc(C)cc2)C(=O)/C1=C/c1ccc(-c2cc([N+](=O)[O-])ccc2O)o1	69*	105*	nt	nt	27	-10
N=c1c(C(=O)NCc2ccco2)cc2c(=O)n3ccccc3nc2n1CC1CCCO1 (configuration not stated)	nt	nt	4	-5	4	47*
CCCCCCn1c(=O)[nH]c2nc3cc(N)c(C)cc3nc2c1=O	3.5*	65	nt	nt	45*	i
CCn1c(SCc2ccc(Cl)cc2)nnc1-c1ccccc1	-1	-1	-11	-3	-7	12
COCCn1c(=NC(=O)C(C)(C)C)sc2cc([N+](=O)[O-])ccc21	-4	-5	-7	-4	-2	-14
SMILES	PABP FP inh	eIF4H inh	ZTA counter	EBNA-1 inh	NS3 helicase inh	MLLE-PAM2 inh
CC1Cc2ccccc2N1C(=O)CSc1nnc(CNc2ccccc2)o1 (configuration not stated)	-7	5	-3	12	-1	-5
O=C(N/N=C/c1ccco1)c1cccc(N2Cc3ccccc3C2)c1	53*	91*	-2	17	8	-2
O=C(NC1CCCCC1)c1cc(C(=O)c2ccccc2Br)c[nH]1	-22	-5	16	10	4	-18
COC(=O)CCCC1=CC2=CC(=O)C(C)(OC(=O)c3cccs3)C(=O)C2=CN1Cc1ccco1 (configuration not stated)	50*	61*	-2	-1	nt	10
O=C(/C=C(\O)c1ccc(Cl)cc1)C(=O)NNC(=O)C(O)(c1ccccc1)c1ccccc1	7	17	-21	3	54*	-24
COC(=O)CCCC1=CC2=CC(=O)C(C)(OC(=O)c3cccs3)C(=O)C2=CN1c1ccc(OC)cc1 (configuration not stated)	34*	59	-8	8	nt	2
COc1ccc(/C=c2\sc3nc(-c4ccccc4OC)nn3c2=O)c(OC)c1	-6	-1	-18	-12	14	51*
CSc1nc(Cl)cc(=O)[nH]1	0	7	-3	1	-2	8
Cc1cc(C(=O)OCC(=O)c2ccc(Br)s2)c(C)o1	87*	70*	14	-2	13	nt
O=C(COc1ccccc1)NCc1ccco1	nt	nt	nt	nt	nt	6
CN(CC(=O)Nn1cnnc1)S(=O)(=O)c1ccc(Br)cc1	-5	5	8	3	0	8
O=C(Cc1cccs1)NCc1cccnc1	4	7	-6	8	3	0
CC1(NC(=O)CSc2nnc(-c3c[nH]c4ccccc34)n2C2CC2)CCS(=O)(=O)C1 (configuration not stated)	nt	nt	-1	nt	nt	-6
CC(C)c1ccc(NC(=S)N2CCCC2)cc1	0	2	-6	-6	-9	-126
CCC(C)Nc1nc(-c2c[nH]c3ccccc23)cs1 (configuration not stated)	18	0	55*	19	-48	3
Oc1c(C(c2ccccc2)N2CCCCC2)sc2ncnn12 (configuration not stated)	4	-6	8	1	0	-7
CCN(CC)S(=O)(=O)c1ccc(OC)c(NC(=O)Cc2cccs2)c1	10	62	-5	2	16	1
CCC(=O)Nc1ccc(SC#N)cc1C	5	-6	4	1	15	59*
CCn1c(=N)n(CC(=O)c2ccc(OC)c(OC)c2)c2ccccc21	-2	-1	-7	-9	-7	2
CC1CSC(N(C(=O)c2ccc(S(C)(=O)=O)cc2)c2ccc(Cl)cc2)=N1 (configuration not stated)	6	-2	-3	-5	-10	3
Clc1ccc(-n2ncc3c(N4CCCC4)ncnc32)cc1	-4	-4	7	25	-9	14
